# Source: PubChem BioAssay (several laboratories)
# BaF3 tox: parental Ba/F3 cell viability inhibition, counter-screen for JAK2V617F inhibitor project, murine pro-B, CellTiter-Glo luminescence | CellTiter-Glo ATP luminescence | inhibition, % at 5.6 µM | 220,000 tested, 1.1% active;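 active means inhibition above a per-campaign cutoff, the mean inhibition of all tested compounds plus 3 SD, cut at about 27% in these data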;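 further: 0% = DMSO wells and 100% = JAK Inhibitor I control wells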
# KLF5 inhibitor: KLF5 expression inhibitors, primary screen, DLD-1 cells, luminescence | 290,000 tested, 0.23% active | inhibition, % at 5 µM | DLD-1 KLF5 promoter-luciferase reporter | AID 1700, 2009;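 active means inhibition above a per-plate limit of that plate's mean compound inhibition plus 3 SD, cut at about 60% in these data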;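 further: 0% = DMSO wells and 100% = LY294002 at 200 µM; higher means less KLF5 promoter-driven luciferase light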
# Ba/F3 V617F tox: reduced viability of JAK2V617F-dependent Ba/F3 cells, primary screen, JAK2V617F inhibitor project, cell-based, Ba/F3 EpoR-JAK2V617F, luminescence | AID 1446, 2008 | 220,000 tested, 1.1% active | inhibition, % at 5.6 µM | ATP luminescence;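 active means inhibition above the campaign mean plus 3 SD over all tested compounds, cut at about 24% in these data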;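 further: cytokine-independent growth of Ba/F3 cells driven by EpoR plus mutant JAK2; 0% = DMSO-treated cells and 100% = JAK inhibitor I control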
# IEC-6 cytotox: cytotoxicity in IEC-6 intestinal epithelial cells, primary screen, cytotoxicity control for KLF5 inhibitor project, cell-based, luminescence | IEC-6 cytotoxicity, luminescence viability | inhibition, % at 5 µM | AID 1825, 2009 | 290,000 tested, 0.78% active; in the data active means inhibition above about 22%;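 further: 0% = plate median of test compound wells and 100% = cytotoxic reference compound wells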
# MT stabilize HCS: microtubule stabilizers in HeLa cells, primary screen, imaging, high-content imaging; HeLa tubulin immunostaining HCS, 24 h; share of cells brighter than vehicle mean+2SD; % tubulin-high responders, % at 10 µM; 200,000 tested, 0.83% active;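 active means plate Z-score above 3 for both tubulin-high and condensed-nucleus cell shares, with cell loss under 80%, at 10 µM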;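 further: anti alpha tubulin signal scored within the nucleus-defined area of each cell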
# b-catenin transl: modulators of beta-catenin nuclear translocation, primary screen, imaging, HeLa cells, immunofluorescence, high-content. nuclear translocation activity, % at 5 µM. 190,000 tested, 0.3% active. AID 1665, 2009;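 active means nuclear translocation activity above 50% at 5 µM, with a well cell count of 50 or more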;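 further: per-cell ratio of nuclear to cytoplasmic median beta-catenin stain intensity; plate controls were DMSO negative control for no effect and GSK-3 inhibitor IX positive control for full effect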
#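 System: Human HeLa cells, endogenous beta-catenin | Compound dosing: 5 µM primary, 0.02–20 µM confirmation | Timing: 24 h compound exposure at 37°C, 5% CO2 | Measured by: Fluorescence imaging of beta-catenin antibody stain plus DAPI | Read-out basis: % activation of per-cell nuclear versus cytoplasmic median beta-catenin signal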
# Numbers without * were called inactive; · = not tested or not shown. An excerpt weighted towards active compounds, which were near 2.1% of everything screened.
SMILES,BaF3 tox,KLF5 inhibitor,Ba/F3 V617F tox,IEC-6 cytotox,MT stabilize HCS,b-catenin transl
COc1ccc(Cn2c(C3CCCCC3)nc3c(c(=O)c4ccccc4n3C)c2=O)cc1,-1.1,-4.3,0.5,4.6,·,0.6
CCCCC(=NCCc1c(C)[nH]c2ccccc12)C1=C(O)CC(c2ccccc2)CC1=O (configuration not stated),5.4,-11.6,0.5,0.4,9.4,50.5*
CCCC(=NCCc1c(C)[nH]c2ccccc12)C1=C(O)CC(c2ccccc2)CC1=O (configuration not stated),5.5,-10.3,0.0,-10.0,25.7*,131.9*
C(#Cc1ccccc1)C[N+]1(CC#Cc2cccc3ccccc23)CCOCC1,50.2*,-7.4,55.7*,-4.1,1.6,0.4
COC(=O)CCC(=O)NC(=S)Nc1sc(C)c(C)c1C(N)=O,71.3*,57.9,75.0*,40.5*,21.2*,1.3
Cc1ccc(-c2csc3ncnc(N4CCN(Cc5ccccc5)CC4)c23)cc1,·,-42.9,·,-7.2,·,·
CC1Cc2ccccc2N1C(=O)c1cccnc1 (configuration not stated),2.0,3.9,-3.5,-0.2,2.1,0.1
N#CCC(=O)NNc1c([N+](=O)[O-])cc(C(F)(F)F)cc1[N+](=O)[O-],3.8,-21.3,2.1,-1.5,·,0.2
CCN1CCN(CCCN(Cc2ccco2)C(=S)Nc2ccc(Cl)c(C)c2)CC1,27.9*,-15.6,37.6*,5.0,6.0,-3.5
O=C1CC(c2ccccc2)Cc2nc3ncnn3cc21 (configuration not stated),80.2*,52.6,77.2*,5.1,3.4,0.5
C=C(C)COc1ccc(-c2n[nH]c(C)c2-c2ccc(OC)cc2)c(O)c1,-0.3,-36.4,0.0,-4.7,29.8*,5.5
O=C(Cn1cnc2ccccc2c1=O)Nc1nc2ccccc2s1,6.4,-17.7,-0.3,0.2,1.4,-0.2
COc1ccc(CCNC(=O)Nc2ccc(F)cc2F)cc1OC,·,13.2,·,1.4,·,·
O=C(OCCN1C(=O)c2cccc3c(N4CCOCC4)ccc(c23)C1=O)c1cc(Cl)cc(Cl)c1,6.1,-21.0,2.4,-8.7,30.4*,·
CCc1ccccc1NC(=O)Cn1nnc(C(=O)NCc2cccs2)c1N,11.5,12.2,4.7,9.7,29.8*,0.7
O=C(c1ccc(Br)o1)N1CCN(Cc2ccccc2Cl)CC1,·,-37.9,·,5.6,·,·
COc1cccc2sc(/N=C/N(C)C)nc12,2.1,-38.5,1.2,4.0,·,0.4
CCCNC(=O)c1ccc(COc2cccc3ccccc23)o1,·,-25.3,·,2.8,·,·
Clc1ccc(CNc2ccccc2NCc2ccc(Cl)nc2)cn1,7.3,8.2,-0.3,-2.5,2.7,1.4
CCC1=C/C(=C/c2sc3ccccc3[n+]2CC)CC(C)(C)C1,15.5,-0.8,1.7,-8.2,5.8,1.1
O=C(O)CSc1ncnc2sc3c(c12)CCCC3,89.8*,-19.9,-1.1,2.2,2.0,-1.9
Oc1ccc(Nc2nc3ccccc3nc2Nc2ccc(O)cc2)cc1,99.7*,54.9,93.4*,20.9,4.4,·
COc1ccc(-c2cc(C#N)nc(N3CCN(C)CC3)n2)cc1,6.7,-19.1,-1.5,-5.2,4.4,-0.5
c1ccc(-c2ccccc2OCCOCCN2CCc3ccccc3C2)cc1,47.1*,3.5,-2.9,6.9,1.8,0.9
CC(c1ccccc1)n1c(S(=O)(=O)O)nc2ccccc21 (configuration not stated),58.4*,-15.6,0.5,-0.1,4.4,0.0
Cc1ccc(NS(=O)(=O)c2ccc3c(c2)n(C)c(=O)n3C)c(C)c1,·,-5.3,·,0.8,·,·
CCn1c(SCC(=O)Nc2ccccc2)nnc1-c1cccs1,-2.5,-21.7,-3.2,-5.9,·,-0.6
CCOC(=O)c1oc2ccccc2c1NC(=O)c1cccc(OC)c1OC,4.5,-27.2,-4.2,-2.4,33.7*,-1.2
